Assay results taken from ChEMBL document CHEMBL1126293, “Substrate specificity of isopenicillin N synthase” (J Med Chem, 1992).

Assays:
[1] = target: T1, Isopenicillin N synthase (Penicillium chrysogenum) (UniProt P08703); test: Anti-micrococcus luteus activity was tested for inhibition of isopenicillin N synthetase.; details: Penicillium chrysogenum (Penicillium notatum)
T1 sequence (whole entry): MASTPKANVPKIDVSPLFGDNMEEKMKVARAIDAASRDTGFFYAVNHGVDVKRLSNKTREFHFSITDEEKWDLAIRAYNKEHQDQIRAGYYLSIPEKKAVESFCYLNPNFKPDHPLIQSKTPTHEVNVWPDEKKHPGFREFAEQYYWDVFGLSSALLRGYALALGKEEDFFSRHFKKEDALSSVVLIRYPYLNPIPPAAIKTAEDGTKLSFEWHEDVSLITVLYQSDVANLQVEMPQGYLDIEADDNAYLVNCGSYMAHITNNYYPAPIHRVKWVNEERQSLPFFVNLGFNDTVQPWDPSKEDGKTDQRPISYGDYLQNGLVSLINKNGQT
Outline: (§1)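 Peptide added at a known amount to a standard IPNS reaction mixture with ACV as substrate before starting the reaction with enzyme. Applied to peptides not converted to an anti-M. luteus product. Percent inhibition derived from the ratio of reaction rates with and without the peptide.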

Micrococcus luteus [2] = test: The compound was tested for the antibiotic activity against Micrococcus luteus(ATCC 9341 stain); no; format: functional, organism-based
Outline: (§2)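 Peptides at 0.3 mM incubated with purified IPNS in Tris-HCl pH 8.0 containing KCl, MgSO4, FeSO4, ascorbate and DTT, at 25 °C for 2–20 min in quadruplicate, then stopped with ethanol. Samples with and without penicillinase went into wells on M. luteus ATCC 9341 lawns, incubated overnight at 37 °C, and inhibition zones were read. Peptides giving no product were retested for 1 h at 3 mM.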

[3] = target: T2, Regulatory protein BlaR1 (Bacillus licheniformis) (UniProt P12287); test: Beta-lactamase induction in Bacillus licheniformis
T2 sequence (whole entry): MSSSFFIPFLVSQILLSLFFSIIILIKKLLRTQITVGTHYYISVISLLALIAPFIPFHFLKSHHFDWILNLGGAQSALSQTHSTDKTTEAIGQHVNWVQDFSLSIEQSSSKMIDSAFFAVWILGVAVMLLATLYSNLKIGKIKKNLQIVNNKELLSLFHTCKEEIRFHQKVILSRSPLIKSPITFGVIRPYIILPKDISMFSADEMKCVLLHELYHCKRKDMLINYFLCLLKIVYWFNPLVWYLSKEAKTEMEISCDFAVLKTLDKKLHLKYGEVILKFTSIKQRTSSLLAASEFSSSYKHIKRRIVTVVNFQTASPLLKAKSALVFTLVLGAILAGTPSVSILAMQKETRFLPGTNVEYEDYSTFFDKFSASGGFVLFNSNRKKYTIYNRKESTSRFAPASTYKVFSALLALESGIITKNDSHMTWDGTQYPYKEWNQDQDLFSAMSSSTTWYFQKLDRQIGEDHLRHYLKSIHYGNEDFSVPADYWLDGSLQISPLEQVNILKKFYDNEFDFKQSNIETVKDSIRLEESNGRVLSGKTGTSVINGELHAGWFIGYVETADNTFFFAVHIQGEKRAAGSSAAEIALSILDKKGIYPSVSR
Outline: (§3)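 Ethanol-stopped IPNS reactions (peptide 0.3 mM, 25 °C) were mixed 1:1 with log-phase B. licheniformis ATCC 14580 diluted to 30 Klett units and incubated for 2 h at 30 °C. Tylosin was added, then after 15 min nitrocefin, with A492 read over 30 min. β-Lactam was quantified by β-lactamase synthesis relative to penicillin G.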

Micrococcus luteus [4] = test: In vitro antibiotic activity against Micrococcus luteus(ATCC 9341 stain).; format: functional, organism-based; outline: as §2
[5] = target: T1, Isopenicillin N synthase (Penicillium chrysogenum); test: Anti Micrococcus luteus activity was tested for inhibition of Isopenicillin N synthetase (isopenicillin N synthase); yes; outline: as §1
[6] = Antibiotic activity against Micrococcus luteus (ATCC 9341 strain); format: functional; outline: as §2
[7] = target: T1, Isopenicillin N synthase (Penicillium chrysogenum); test: Anti Micrococcus luteus activity was tested for inhibition of IPNS (isopenicillin N synthase); no; outline: as §1
[8] = target: T2, Regulatory protein BlaR1 (Bacillus licheniformis); test: The compound was tested for Beta-lactamase induction in B. licheniformis; +; outline: as §3

| Activity [1] | Beta-lactamase induction [3] | Activity [5] | SMILES | Antibiotic activity (Micrococcus luteus [4]) | Antibiotic activity [6] | also measured |
| --- | --- | --- | --- | --- | --- | --- |
| No activity |  |  | CC(O)[C@@H](NC(=O)C(CSSCC(NC(=O)CCC[C@H](N)C(=O)O)C(=O)N[C@@H](C(=O)O)C(C)O)NC(=O)CCC[C@H](N)C(=O)O)C(=O)O (stereo not given in full) |  |  | Antibiotic activity (Micrococcus luteus [2]): No activity |
| No activity | + |  | CC(C)[C@@H](NC(=O)[C@H](CSSC[C@H](NC(=O)Cc1cccc(N)c1)C(=O)N[C@@H](C(=O)O)C(C)C)NC(=O)Cc1cccc(N)c1)C(=O)O | Yes |  |  |
|  |  | Yes | N[C@@H](CCCC(=O)N[C@@H](CSSC[C@H](NC(=O)CCC[C@H](N)C(=O)O)C(=O)N[C@H](C(=O)O)C(C(F)(F)F)C(F)(F)F)C(=O)N[C@H](C(=O)O)C(C(F)(F)F)C(F)(F)F)C(=O)O |  | No activity |  |
| No activity | + |  | CC(C)[C@@H](NC(=O)[C@H](CS)NC(=O)CCC[C@@H](N)C(=O)O)C(=O)O | Yes |  |  |
|  |  | Yes | CC(C)[C@@H](NC(=O)[C@@H](N)CSSC[C@H](N)C(=O)N[C@@H](C(=O)O)C(C)C)C(=O)O |  | No activity |  |
|  |  |  | CC(C)[C@@H](NC(=O)[C@H](CSSC[C@H](NC(=O)[C@@H]1CCCN1)C(=O)N[C@@H](C(=O)O)C(C)C)NC(=O)[C@@H]1CCCN1)C(=O)O |  | No activity | Activity [7]: No activity |
|  |  | Yes | N[C@@H](CCCC(=O)NC(CSSCC(NC(=O)CCC[C@H](N)C(=O)O)C(=O)N[C@H](Cc1c[nH]c2ccccc12)C(=O)O)C(=O)N[C@H](Cc1c[nH]c2ccccc12)C(=O)O)C(=O)O (stereo not given in full) |  | No activity |  |
| No activity | + |  | CC(C)[C@@H](NC(=O)[C@H](CSSC[C@H](NC(=O)CCCCCCN)C(=O)N[C@@H](C(=O)O)C(C)C)NC(=O)CCCCCCN)C(=O)O | Yes |  |  |
| No activity | + |  | CC(C)[C@@H](NC(=O)[C@H](CSSC[C@H](NC(=O)OCc1ccccc1)C(=O)N[C@@H](C(=O)O)C(C)C)NC(=O)OCc1ccccc1)C(=O)O |  | No activity |  |
|  |  | Yes | N[C@@H](CCCC(=O)N[C@@H](CS)C(=O)NCC(=O)O)C(=O)O |  | No activity |  |
|  |  |  | CC(C)[C@@H](NC(=O)[C@H](CSSC[C@H](NC(=O)CCCCN)C(=O)N[C@@H](C(=O)O)C(C)C)NC(=O)CCCCN)C(=O)O | Yes |  | Beta-lactamase induction [8]: +; Activity [7]: No activity |
| No activity | + |  | CC(C)[C@@H](NC(=O)[C@H](CSSC[C@H](NC(=O)CCC[C@H](N)C(=O)O)C(=O)N[C@@H](C(=O)O)C(C)C)NC(=O)CCC[C@H](N)C(=O)O)C(=O)O | Yes |  |  |
| No activity | + |  | CC(C)[C@@H](NC(=O)[C@@H](CS)NC(=O)CCC[C@H](N)C(=O)O)C(=O)O |  | No activity |  |
| No activity | + |  | CC(C)[C@@H](NC(=O)[C@H](CSSC[C@H](NC(=O)c1cccc(C(N)C(=O)O)c1)C(=O)N[C@@H](C(=O)O)C(C)C)NC(=O)c1cccc(C(N)C(=O)O)c1)C(=O)O (stereo not given in full) | Yes |  |  |
|  |  | Yes | N[C@@H](CCCC(=O)NC(CSSCC(NC(=O)CCC[C@H](N)C(=O)O)C(=O)N[C@H](Cc1ccc(O)cc1)C(=O)O)C(=O)N[C@H](Cc1ccc(O)cc1)C(=O)O)C(=O)O (stereo not given in full) |  |  | Antibiotic activity (Micrococcus luteus [2]): No activity |
| No activity | + |  | CC(C)[C@@H](NC(=O)[C@H](CSSC[C@H](NC(=O)CCCCCN)C(=O)N[C@@H](C(=O)O)C(C)C)NC(=O)CCCCCN)C(=O)O | Yes |  |  |
|  |  | Yes | N[C@@H](CCCC(=O)N[C@@H](CSSC[C@H](NC(=O)CCC[C@H](N)C(=O)O)C(=O)NC(C(=O)O)C(C(F)(F)F)C(F)(F)F)C(=O)NC(C(=O)O)C(C(F)(F)F)C(F)(F)F)C(=O)O (stereo in doubt; 63) |  | No activity |  |
|  |  | Yes | N[C@@H](CCCC(=O)N[C@@H](CSSC[C@H](NC(=O)CCC[C@H](N)C(=O)O)C(=O)NC(C(=O)O)C(C(F)(F)F)C(F)(F)F)C(=O)NC(C(=O)O)C(C(F)(F)F)C(F)(F)F)C(=O)O (stereo in doubt; 62) |  | No activity |  |
|  |  | Yes | N[C@@H](CCCC(=O)NC(CSSCC(NC(=O)CCC[C@H](N)C(=O)O)C(=O)N[C@H](CCl)C(=O)O)C(=O)N[C@H](CCl)C(=O)O)C(=O)O (stereo not given in full) |  | No activity |  |
| No activity | + |  | CC(C)[C@@H](NC(=O)[C@H](CSSC[C@H](NC(=O)C(N)c1cccc(C(=O)O)c1)C(=O)N[C@@H](C(=O)O)C(C)C)NC(=O)C(N)c1cccc(C(=O)O)c1)C(=O)O (stereo not given in full) |  | No activity |  |
